{"data": "Measured values collected from several papers", "cell line": "HepG2", "read-out": "cell growth or viability", "note": "Each line is one published result; the experiments were not run side by side."}
{"Structure (SMILES)": "COc1ccc2c(c1)c1c(n2CO)CN2CCc3cc(OC)c(OCc4ccc(F)cc4)cc3C2C1 (centres unmarked)", "tested at": "5 µM", "time": "24 h", "endpoint": "viability", "result": "104%"}
{"Structure (SMILES)": "CC(C)(C)CC(C)(C)Nc1c(-c2cccc(C#N)c2)nc2ncccn12", "technique": "MTT", "tested at": "25 µM", "time": "48 h", "endpoint": "viability", "result": "74.5%"}
{"Structure (SMILES)": "COc1ccc2cc3[n+](cc2c1OC)CCc1cc2c(cc1-3)OCO2", "tested at": "10 µM", "time": "24 h", "endpoint": "viability", "result": "102%"}
{"Structure (SMILES)": "CC(=O)O[C@@H]1c2c(ccc3ccc(=O)oc23)OC(C)(C)[C@@H]1OC(=O)C1(C)OC1C (some centres unmarked)", "technique": "WST-1", "endpoint": "IC50", "result": "20.7 µM"}
{"Structure (SMILES)": "COc1cc2c(cc1OCc1ccccc1F)C1Cc3c(n(CO)c4ccccc34)CN1CC2 (centres unmarked)", "tested at": "10 µM", "time": "24 h", "endpoint": "viability", "result": "109%"}
{"Structure (SMILES)": "COc1ccc(CCN2CCC(Nc3nc4ccccc4n3Cc3ccc(F)cc3)CC2)cc1", "technique": "resazurin", "tested at": "10 µM", "time": "24 h", "endpoint": "viability", "result": "68%"}
{"Structure (SMILES)": "COc1cc2[nH]c(C)c(-c3ccc(Oc4ccc(OC(F)(F)F)c(F)c4)cc3)c(=O)c2cc1Cl", "technique": "resazurin", "endpoint": "IC50", "result": "> 10 µM"}
{"Structure (SMILES)": "CNc1cccc2cc(C(=O)NCc3ccc(C(=O)O)cc3)c(=O)[nH]c12", "technique": "CCK-8", "tested at": "10 µM", "time": "48 h", "endpoint": "cell death", "result": "6.1%"}
{"Structure (SMILES)": "COc1ccc2c(c1)c1c(n2CO)CN2CCc3cc(OCc4ccccc4)c(OC)cc3C2C1 (centres unmarked)", "tested at": "20 µM", "time": "24 h", "endpoint": "viability", "result": "88.9%"}
{"Structure (SMILES)": "CCCCCCn1c(-c2cccc(Cl)c2)n[nH]c1=S", "technique": "resazurin", "tested at": "1 µM", "time": "24 h", "endpoint": "viability", "result": "87%"}
{"Structure (SMILES)": "CCc1ccc(C2=NC(=Cc3ccc(CCCCCCCCCC(C)O)[nH]3)C(OC)=C2)[nH]1 (centres unmarked)", "endpoint": "IC50", "result": "1.76 µM"}
{"Structure (SMILES)": "CC(=O)OC1c2c(ccc3ccc(=O)oc23)OC(C)(C)C1OC(=O)C(C)(O)C(C)O (centres unmarked)", "technique": "WST-1", "endpoint": "IC50", "result": "24.4 µM"}
{"Structure (SMILES)": "CNc1cccc2cc(C(=O)NCCc3cccc(C(=O)O)c3)c(=O)[nH]c12", "technique": "CCK-8", "tested at": "10 µM", "time": "48 h", "endpoint": "cell death", "result": "5.9%"}
{"Structure (SMILES)": "COc1cc2[nH]c(C)c(-c3ccc(Oc4ccc(F)cc4)cc3)c(=O)c2cc1Cl", "technique": "resazurin", "endpoint": "IC50", "result": "> 10 µM"}
{"Structure (SMILES)": "COc1ccc2c(c1)c1c(n2CO)CN2CCc3cc(OC)c(OCC(F)(F)F)cc3C2C1 (centres unmarked)", "tested at": "10 µM", "time": "24 h", "endpoint": "viability", "result": "96.6%"}
{"Structure (SMILES)": "Cc1[nH]c2ccccc2c(=O)c1-c1ccc(Oc2ccc(OC(F)(F)F)cc2)nc1", "technique": "resazurin", "endpoint": "IC50", "result": "> 10 µM"}
{"Structure (SMILES)": "OC(c1cc(C(F)(F)F)nc2c(C(F)(F)F)cccc12)C1CCCCN1 (centres unmarked)", "endpoint": "IC50", "result": "11 µM"}
